# Activity calls are given as the source filed them.
# Key:
# SK-BR-3 [1] = assay: Cytotoxicity against human SK-BR-3 cells assessed as reduction in cell viability incubated for 48 hrs by SRB assay; type: functional
# Method in brief: (§1)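 Followed the NCI SRB protocol: cells exposed 48 h to a range of concentrations. GI50 is the concentration giving 50% net growth inhibition; TGI is 100% growth inhibition; LC50 kills 50% of initial cells. Mean ± SE of three separate experiments.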
# [2] = Apparent permeability in human Caco2 cells; type: ADME, cell-based; settings: caco-2
# MCF7 [3] = assay: Cytotoxicity against siNMDA receptor transfected human MCF7 cells assessed as reduction in cell viability after 48 hrs by SRB assay; type: functional
# Method in brief: (§2)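 GluN1 subunit knocked down by siNMDA R transfection, confirmed by qRT-PCR and Western blot; compared with untransfected cells. SRB viability read after 48 h exposure to a range of concentrations. Mean ± SE of three separate experiments.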
# SK-BR-3 [4] = assay: Induction of apoptosis in human SK-BR-3 cells transfected with siNMDA receptor after 72 hrs by Annexin V-FITC/propidium iodide staining-based flow cytometric analysis; type: functional, cell-based
# MCF7 [5] = assay: Cytotoxicity against human MCF7 cells assessed as reduction in cell viability after 48 hrs by SRB assay; type: functional; method in brief: as §1
# [6] = Displacement of [3H]-(+)-MK-801 from PCP binding site of NMDA receptor in pig brain cortex membranes after 120 mins by scintillation counting analysis; type: cell membranes, Sus scrofa, Cerebral cortex, Membrane
# SK-BR-3 [7] = assay: Cytotoxicity against siNMDA receptor transfected human SK-BR-3 cells assessed as reduction in cell viability after 48 hrs by SRB assay; type: functional; method in brief: as §2
# SK-BR-3 [8] = assay: Induction of apoptosis in human SK-BR-3 cells transfected with siNMDA receptor assessed as active caspase-3 level incubated for 72 hrs by Western blot analysis; type: functional, cell-based
# Method in brief: (§3)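 Cells transfected with siNMDA R (GluN1) or left untransfected, then treated 72 h (MCF-7 100 μM, SKBR3 25 μM) or left untreated. Cleaved caspase-3 detected by immunoblot; densitometry normalised to GAPDH; p < 0.01 threshold.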
# MCF7 [9] = assay: Induction of apoptosis in human MCF7 cells transfected with siNMDA receptor assessed as active caspase-3 level incubated for 72 hrs by Western blot analysis; type: functional, cell-based; method in brief: as §3
# MCF7 [10] = assay: Induction of apoptosis in human MCF7 cells transfected with siNMDA receptor after 72 hrs by Annexin V-FITC/propidium iodide staining-based flow cytometric analysis; type: functional, cell-based
# [11] = Metabolic stability in human liver microsomes; type: ADME, Microsome
# SK-BR-3 [12] = assay: Induction of apoptosis in human SK-BR-3 cells after 48 to 72 hrs by AnnexinV-FITC/PI staining based flow cytometric analysis; type: functional, cell-based; settings: time hrs 48-72
# SK-BR-3 [13] = assay: Induction of apoptosis in human SK-BR-3 cells assessed as late apoptotic cells at 25 uM after 72 hrs by Annexin V-FITC/propidium iodide staining-based flow cytometric analysis (reference value: 1 to 3 %); type: functional
# SK-BR-3 [14] = assay: Induction of apoptosis in human SK-BR-3 cells assessed as late apoptotic cells at 25 uM after 48 hrs by Annexin V-FITC/propidium iodide staining-based flow cytometric analysis (reference value: 2 %); type: functional
# SK-BR-3 [15] = assay: Induction of apoptosis in human SK-BR-3 cells assessed as necrotic cells at 25 uM after 72 hrs by Annexin V-FITC/propidium iodide staining-based flow cytometric analysis (reference value: 1 to 3 %); type: functional
# MCF7 [16] = assay: Induction of apoptosis in human MCF7 cells assessed as early apoptotic cells at 100 uM after 72 hrs by Annexin V-FITC/propidium iodide staining-based flow cytometric analysis (reference value: 2 to 13 %); type: functional
# MCF7 [17] = assay: Induction of apoptosis in human MCF7 cells after 48 to 72 hrs by AnnexinV-FITC/PI staining based flow cytometric analysis; type: functional, cell-based; settings: time hrs 48-72
# SK-BR-3 [18] = assay: Induction of apoptosis in human SK-BR-3 cells assessed as early apoptotic cells at 25 uM after 48 hrs by Annexin V-FITC/propidium iodide staining-based flow cytometric analysis (reference value: 9 %); type: functional
# SK-BR-3 [19] = assay: Induction of apoptosis in human SK-BR-3 cells transfected with si-NMDA receptor assessed as necrotic cells at 25 uM after 72 hrs by Annexin V-FITC/propidium iodide staining-based flow cytometric analysis (reference value: 4 %); type: functional
# MCF7 [20] = assay: Induction of apoptosis in human MCF7 cells assessed as late apoptotic cells at 100 uM after 72 hrs by Annexin V-FITC/propidium iodide staining-based flow cytometric analysis (reference value: 1 to 2 %); type: functional
# SK-BR-3 [21] = assay: Induction of apoptosis in human SK-BR-3 cells assessed as fold increase in cleavage of pro-caspase 3 at 25 uM incubated for 72 hrs by Western blot analysis relative to control; type: functional
# Method in brief: (§4)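 Caspase-3 immunoblot after 72 h treatment (MCF-7 100 μM, SKBR3 25 μM), tracking procaspase-3 cleavage to the active form. Densitometry normalised to GAPDH loading control.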
# MCF7 [22] = assay: Induction of apoptosis in human MCF7 cells transfected with siNMDA receptor assessed as early apoptotic cells at 100 uM after 72 hrs by Annexin V-FITC/propidium iodide staining-based flow cytometric analysis (reference value: 33 %); type: functional
# MCF7 [23] = assay: Induction of apoptosis in human MCF7 cells assessed as early apoptotic cells at 100 uM after 48 hrs by Annexin V-FITC/propidium iodide staining-based flow cytometric analysis (reference value: 16 %); type: functional
# MCF7 [24] = assay: Induction of apoptosis in human MCF7 cells transfected with siNMDA receptor assessed as necrotic cells at 100 uM after 72 hrs by Annexin V-FITC/propidium iodide staining-based flow cytometric analysis (reference value: 3 %); type: functional
# SK-BR-3 [25] = assay: Induction of apoptosis in human SK-BR-3 cells transfected with siNMDA receptor assessed as active caspase-3 level at 25 uM incubated for 72 hrs by Western blot analysis; type: functional, cell-based; method in brief: as §3
# SK-BR-3 [26] = assay: Induction of apoptosis in human SK-BR-3 cells at 25 uM by AnnexinV-FITC/PI staining based flow cytometric analysis; type: functional, cell-based; settings: time hrs 48-72, TDE = time-dependent effect
# MCF7 [27] = assay: Induction of apoptosis in human MCF7 cells assessed as late apoptotic cells at 100 uM after 48 hrs by Annexin V-FITC/propidium iodide staining-based flow cytometric analysis (reference value: 2 %); type: functional
# SK-BR-3 [28] = assay: Induction of ROS generation in human SK-BR-3 cells at 25 uM after 72 hrs by DCFDA staining-based flow cytometric analysis; type: functional, cell-based
# Method in brief: (§5)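 MCF-7 treated at 100 μM, SKBR3 at 25 μM, for 24, 48 and 72 h, alone or after NAC (10 mM) pretreatment. ROS measured by DCFDA staining and flow cytometry. Significance set at p < 0.01 vs untreated or vs treated-alone cells.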
# SK-BR-3 [29] = assay: Induction of mitochondrial membrane depolarization in human SK-BR-3 cells at 25 uM by JC1 staining based flow cytometric analysis; type: functional, cell-based
# Method in brief: (§6)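 Mitochondrial membrane potential (Δψm) in untreated versus treated cells (MCF-7 100 μM, SKBR3 25 μM), assessed by JC-1 staining.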
# SK-BR-3 [30] = assay: Induction of apoptosis in human SK-BR-3 cells assessed as necrotic cells at 25 uM after 48 hrs by Annexin V-FITC/propidium iodide staining-based flow cytometric analysis (reference value: 2 %); type: functional
# SK-BR-3 [31] = assay: Induction of apoptosis in human SK-BR-3 cells transfected with siNMDA receptor assessed as early apoptotic cells at 25 uM after 72 hrs by Annexin V-FITC/propidium iodide staining-based flow cytometric analysis (reference value: 35 %); type: functional
# MCF7 [32] = assay: Induction of ROS generation in human MCF7 cells at 100 uM after 72 hrs by DCFDA staining-based flow cytometric analysis; type: functional, cell-based; method in brief: as §5
# SK-BR-3 [33] = assay: Induction of ROS generation in human SK-BR-3 cells at 25 uM pretreated for 1 hr with ROS scavenger, NAC followed by compound addition and measured after 72 hrs by DCFDA staining-based flow cytometric analysis; type: functional, cell-based; method in brief: as §5
# MCF7 [34] = assay: Induction of apoptosis in human MCF7 cells assessed as necrotic cells at 100 uM after 72 hrs by Annexin V-FITC/propidium iodide staining-based flow cytometric analysis (reference value: 1 to 5 %); type: functional
# MCF7 [35] = assay: Induction of apoptosis in human MCF7 cells transfected with siNMDA receptor assessed as late apoptotic cells at 100 uM after 72 hrs by Annexin V-FITC/propidium iodide staining-based flow cytometric analysis (reference value: 4 %); type: functional
# SK-BR-3 [36] = assay: Induction of apoptosis in human SK-BR-3 cells transfected with siNMDA receptor assessed as late apoptotic cells at 25 uM after 72 hrs by Annexin V-FITC/propidium iodide staining-based flow cytometric analysis (reference value: 2 %); type: functional
# MCF7 [37] = assay: Induction of apoptosis in human MCF7 cells at 100 uM by AnnexinV-FITC/PI staining based flow cytometric analysis; type: functional, cell-based; settings: time hrs 48-72, TDE = time-dependent effect
# MCF7 [38] = assay: Induction of apoptosis in human MCF7 cells transfected with siNMDA receptor assessed as active caspase-3 level at 100 uM incubated for 72 hrs by Western blot analysis; type: functional, cell-based; method in brief: as §3
# MCF7 [39] = assay: Induction of apoptosis in human MCF7 cells assessed as necrotic cells at 100 uM after 48 hrs by Annexin V-FITC/propidium iodide staining-based flow cytometric analysis (reference value: 7 %); type: functional
# MCF7 [40] = assay: Induction of apoptosis in human MCF7 cells assessed as fold increase in cleavage of pro-caspase 3 at 100 uM incubated for 72 hrs by Western blot analysis relative to control; type: functional; method in brief: as §4
# MCF7 [41] = assay: Induction of mitochondrial membrane depolarization in human MCF7 cells at 100 uM by JC1 staining based flow cytometric analysis; type: functional, cell-based; method in brief: as §6
# SK-BR-3 [42] = assay: Induction of apoptosis in human SK-BR-3 cells assessed as early apoptotic cells at 25 uM after 72 hrs by Annexin V-FITC/propidium iodide staining-based flow cytometric analysis (reference value: 1 to 9 %); type: functional
# MCF7 [43] = assay: Induction of ROS generation in human MCF7 cells at 100 uM pretreated for 1 hr with ROS scavenger, NAC followed by compound addition and measured after 72 hrs by DCFDA staining-based flow cytometric analysis; type: functional, cell-based; method in brief: as §5
compound,measurement,setting,value
NC[C@@H]1COCC(c2ccccc2)(c2ccccc2)O1,Activity,SK-BR-3 [1],Dose-dependent effect
same,GI50,SK-BR-3 [1],74 µM
same,permeability,[2],Permeable
same,GI50,MCF7 [3],210 µM
same,Activity,SK-BR-3 [4],Active
same,Activity,MCF7 [5],Dose-dependent effect
same,GI50,MCF7 [5],250 µM
same,Ki,[6],497 nM
same,GI50,SK-BR-3 [7],66 µM
same,Activity,SK-BR-3 [8],Active
same,Activity,MCF7 [9],Active
same,Activity,MCF7 [10],Active
same,Stabilty,[11],Stable
NCC1COCC(c2ccccc2)(c2ccccc2)O1 (racemic),GI50,SK-BR-3 [1],31.2 µM
same,LC50 (concentration killing 50% of initial cells),SK-BR-3 [1],> 300 µM
same,TGI,SK-BR-3 [1],200 µM
same,GI50,MCF7 [5],74.4 µM
same,LC50 (concentration killing 50% of initial cells),MCF7 [5],253 µM
same,TGI,MCF7 [5],137 µM
NC[C@H]1COCC(c2ccccc2)(c2ccccc2)O1,Activity,SK-BR-3 [12],Dose-dependent effect
same,Activity,SK-BR-3 [1],Dose-dependent effect
same,GI50,SK-BR-3 [1],23 µM
same,Activity,SK-BR-3 [13],15%
same,Activity,SK-BR-3 [14],5%
same,Activity,SK-BR-3 [15],17%
same,Activity,MCF7 [16],16%
same,Activity,MCF7 [17],Dose-dependent effect
same,Activity,SK-BR-3 [18],19%
same,permeability,[2],Permeable
same,Activity,SK-BR-3 [19],8%
same,GI50,MCF7 [3],520 µM
same,Activity,MCF7 [5],Dose-dependent effect
same,GI50,MCF7 [5],99 µM
same,Activity,MCF7 [20],19%
same,fold change (FC),SK-BR-3 [21],5.1
same,Activity,MCF7 [22],26%
same,Activity,MCF7 [23],26%
same,Activity,MCF7 [24],7%
same,Activity,SK-BR-3 [25],inactive
same,Ki,[6],> 10000 nM
same,GI50,SK-BR-3 [7],57 µM
same,Activity,SK-BR-3 [26],Tde
same,Activity,MCF7 [27],8%
same,Activity,SK-BR-3 [28],Active
same,Activity,SK-BR-3 [29],inactive
same,Activity,SK-BR-3 [30],4%
same,Activity,SK-BR-3 [31],24%
same,Activity,MCF7 [32],Active
same,Activity,SK-BR-3 [33],inactive
same,Activity,MCF7 [34],9%
same,Activity,MCF7 [35],5%
same,Activity,SK-BR-3 [36],3%
same,Activity,MCF7 [37],Tde
same,Activity,MCF7 [38],inactive
same,Activity,MCF7 [39],8%
same,fold change (FC),MCF7 [40],3.2
same,Activity,MCF7 [41],inactive
same,Activity,SK-BR-3 [42],11%
same,Stabilty,[11],Stable
same,Activity,MCF7 [43],inactive
NC[C@@H]1COC[C@](c2ccccc2)(C2CCCCC2)O1 (relative stereo),GI50,SK-BR-3 [1],25.8 µM
same,LC50 (concentration killing 50% of initial cells),SK-BR-3 [1],> 300 µM
same,TGI,SK-BR-3 [1],180 µM
same,GI50,MCF7 [5],89.7 µM
same,LC50 (concentration killing 50% of initial cells),MCF7 [5],244 µM
same,TGI,MCF7 [5],148 µM

# Reference: ChEMBL document CHEMBL4665645, “Role of the NMDA Receptor in the Antitumor Activity of Chiral 1,4-Dioxane Ligands in MCF-7 and SKBR3 Breast Cancer Cells” (ACS Med Chem Lett, 2019)
